TAAR1 agonist = human TAAR1 agonism. Q96RJ0. CHO RD-HGA16 TAAR1, Fluo-8 calcium fluorescence; vehicle wells 0%, saturating PEA agonist 100%. activation, % at 3 µM. 360,000 tested, 0.99% active. AID 624467;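 active means activation above the mean activation of all test compounds in the run plus 3 SD, cut at about 38% in these data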
Target sequence (Q96RJ0 whole entry, looked up): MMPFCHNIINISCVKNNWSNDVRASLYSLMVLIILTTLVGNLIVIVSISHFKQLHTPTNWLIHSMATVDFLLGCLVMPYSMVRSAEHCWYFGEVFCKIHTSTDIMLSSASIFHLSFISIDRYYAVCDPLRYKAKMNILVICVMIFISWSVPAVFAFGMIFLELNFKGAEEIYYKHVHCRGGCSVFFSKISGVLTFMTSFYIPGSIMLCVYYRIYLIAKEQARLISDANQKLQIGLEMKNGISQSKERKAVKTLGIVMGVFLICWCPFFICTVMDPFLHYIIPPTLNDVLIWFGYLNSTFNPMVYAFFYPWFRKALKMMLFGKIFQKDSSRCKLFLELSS
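Assay system: CHO-derived RD-HGA16 cells with stable Gα16 and human TAAR1; timing: 17-24 h seeding, 75 min 37 °C dye, 30 min RT; read-out: % activation from peak over basal fluorescence ratio, DMSO-to-PEA scaled; measured by: kinetic Fluo-8 calcium fluorescence; benchmarks: low control DMSO, high control PEA (EC100); doses: 3 µM single concentration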
TAAR1 antag = antagonists of human TAAR1. Q96RJ0. CHO RD-HGA16 TAAR1, Fluo-8 calcium fluorescence, antagonist. inhibition, % at 3 µM. 360,000 tested, 1.5% active. AID 624466;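 active means inhibition above a per-plate cutoff, the mean inhibition of test compounds on that plate plus 3 SD, cut at about 49% in these data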;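 further: 0% = DMSO plus EC80 beta-PEA response and 100% = DMSO alone without agonist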
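Assay system: RD-HGA16 CHO cells with stable hTAAR1 and Gα16 / Reagent: EC80 β-phenethylamine stimulus / Doses: 3 µM, single point / Timing: dye loading 75 min at 37 °C, then 30 min room temperature / Measured by: Fluo-8 intracellular calcium dye fluorescence, real-time kinetic reads / Controls: vehicle wells and EC80 agonist wells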
m5-HT2A agonist = agonists of mouse serotonin 5-HT2A receptor (HTR2A) | P35363 | CHO-K1 mHTR2A beta-arrestin complementation, luminescence; percent of 30 µM serotonin response | activation, % at 7.6 µM | 360,000 tested, 0.66% active | AID 624169;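 active means activation above a run cutoff, the mean activation of all tested compounds plus 3 SD, cut at about 14% in these data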;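 further: 0% = plate median of compound wells and 100% = 30 µM serotonin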
Target sequence (P35363 whole entry, looked up): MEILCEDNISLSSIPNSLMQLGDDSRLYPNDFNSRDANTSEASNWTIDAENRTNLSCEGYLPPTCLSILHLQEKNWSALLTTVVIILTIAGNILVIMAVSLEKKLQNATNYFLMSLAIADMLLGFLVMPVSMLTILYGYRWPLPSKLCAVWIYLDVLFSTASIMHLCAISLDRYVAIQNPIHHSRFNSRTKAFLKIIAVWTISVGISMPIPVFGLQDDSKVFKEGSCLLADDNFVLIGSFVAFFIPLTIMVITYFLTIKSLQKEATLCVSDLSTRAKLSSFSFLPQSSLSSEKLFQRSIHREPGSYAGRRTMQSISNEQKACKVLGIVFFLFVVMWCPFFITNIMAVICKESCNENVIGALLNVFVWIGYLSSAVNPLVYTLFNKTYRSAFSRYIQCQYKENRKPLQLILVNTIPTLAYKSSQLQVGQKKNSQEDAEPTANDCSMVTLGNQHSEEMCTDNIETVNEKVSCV
CHRM1 agonist = activates human CHRM1 receptor; activation, % at 3 µM; P11229; CHO-K1 hM1, Fluo-8 calcium fluorescence, agonist mode; 0% DMSO, 100% acetylcholine EC100; 360,000 tested, 0.33% active;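 active means activation above the run's mean compound activation plus 3 SD, cut at about 16% in these data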;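 further: peak over basal fluorescence ratio within a 140 s kinetic read after compound addition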
M1 antag = human CHRM1 antagonism; CHO-K1 hM1, Fluo-8 calcium fluorescence, ACh EC80 antagonist; inhibition, % at 3 µM; 360,000 tested, 1.3% active;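 active means percent inhibition above its own plate's cutoff, namely the mean of that plate's compound wells plus 3 SD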;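 further: peak over basal fluorescence ratio during 140 s after agonist addition; 0% = ACh EC80 plus DMSO and 100% = DMSO alone without agonist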
M1 PAM = human CHRM1 positive allosteric modulation; AID 588819; P11229; 360,000 tested, 0.088% active; CHO-K1 hM1, Fluo-8 calcium fluorescence, ACh EC20; 0% = ACh EC20, 100% = maximal ACh; activation, % at 3 µM; in the data active means activation above about 19%, passing the limit was not always enough
TAAR1 ag confirm = confirmation of human TAAR1 agonists; CHO RD-HGA16 TAAR1, Fluo-8 calcium fluorescence; scaled: DMSO 0%, maximal phenethylamine 100%; shares compounds with TAAR1 agonist; 2,400 tested, 82% active; activation, % at 3 µM; AID 651783;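 active means activation above a cutoff set at the run's mean compound activation plus 3 SD, cut at about 39% in these data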
Ga16 nonsel ag = nonselective agonist in parental cells, TAAR1 agonist counter-screen; shares compounds with TAAR1 agonist; CHO-Ga16 parental, Fluo-8 calcium fluorescence; normalized to maximal ATP response, DMSO zero; 2,400 tested, 50% active; activation, % at 3 µM;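 active means activation above the run cutoff, the mean activation over all tested wells plus 3 SD, cut at about 12% in these data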;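 further: 0% = DMSO wells and 100% = maximal ATP response on the peak over basal ratio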
TAAR1 desens = counter-screen for human TAAR1 agonists: agonists that desensitize TAAR1. shares compounds with TAAR1 agonist. 2,400 tested, 46% active. inhibition, % at 3 µM. CHO RD-HGA16 hTAAR1, Fluo-8 calcium, beta-PEA response inhibition;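 active means inhibition above the run cutoff, the mean inhibition of all test compounds plus 3 SD, cut at about 49% in these data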;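 further: beta-PEA stimulus applied at its EC80; loss of beta-PEA calcium signal after compound pretreatment read as receptor desensitization; 0% = DMSO with beta-PEA at EC80 and 100% = DMSO alone without agonist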
Ga16 antag count = nonselective Ga16 antagonism, counter-screen | shares compounds with TAAR1 agonist | inhibition, % at 3 µM | CHO-Ga16 ATP-induced calcium, Fluo-8 fluorescence | 2,400 tested, 39% active;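 active means inhibition above the plate's mean compound inhibition plus 3 SD, computed per plate, cut at about 22% in these data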;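 further: 0% = EC80 ATP with DMSO and 100% = DMSO wells without ATP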
Active calls of the source: *; . = no result given. In the library only some 3.9% were active in any assay of this set; here they are far more common.

SMILES | TAAR1 agonist | TAAR1 antag | m5-HT2A agonist | CHRM1 agonist | M1 antag | M1 PAM | TAAR1 ag confirm | Ga16 nonsel ag | TAAR1 desens | Ga16 antag count
OC(CNc1ncnc2sccc12)c1ccccc1 (configuration not stated) | 11.5 | -11.9 | 6.8 | 1.6 | 10.3 | -7.0 | . | . | . | .
COc1ccc(CC(N)c2csc(Nc3ccc(C(=O)c4ccccc4)cc3)n2)cc1 (configuration not stated) | 51.1* | 33.2 | -8.5 | 5.5 | -9.3 | 16.8 | 39.3* | 27.1* | 31.1 | 38.3*
Cc1ccccc1C(=O)N[C@H](C(=O)N1CCC[C@H]1C(=O)NC1CCCC1)c1ccccc1 | 2.2 | 7.6 | . | . | . | . | . | . | . | .
CN(CC(=O)Nc1ccccc1C(F)(F)F)C(=O)c1cccc(-n2cccc2)c1 | 1.6 | -27.5 | -5.0 | 2.7 | -12.9 | 12.2 | . | . | . | .
O=C(NCCc1cccs1)c1ccc(CS(=O)Cc2ccc(Cl)cc2)o1 (configuration not stated) | 55.9* | 2.6 | 1.1 | -1.3 | 12.3 | -6.7 | 62.0* | 1.6 | 35.5 | 5.2
Cc1ccc2nc(-c3ccccc3)nn2c1 | -0.1 | -10.1 | 9.7 | -0.7 | -1.9 | 1.4 | . | . | . | .
O=C(O)C1CCCCC1C(=O)NCCc1ccc(F)cc1 (configuration not stated) | 81.0* | 33.7 | 2.9 | -2.4 | 3.3 | 1.8 | 92.9* | 3.0 | 72.9* | 7.3
Cc1nc2sc(C(c3ccco3)N3CCC(C)CC3)c(O)n2n1 (configuration not stated) | -0.4 | -5.4 | 4.1 | -1.9 | 17.3 | -9.8 | . | . | . | .
O=C(CN(C1CCCCC1)C1CCCCC1)N1CCc2ccccc2C1 | 95.7* | 98.8* | 3.5 | -6.7 | -9.2 | -8.7 | 106.5* | 21.2* | 105.4* | 29.5*
Cc1c(C(=O)NCc2ccc(C(F)(F)F)cc2)sc(=O)n1Cc1cccc(F)c1 | 127.0* | 100.2* | -8.1 | 37.1* | 39.2* | -3.2 | 113.9* | 77.2* | 97.0* | 70.7*
COC(=O)c1ccc(OCC2c3cc(OC)c(OC)cc3CCN2C(C)=O)cc1 (configuration not stated) | 2.0 | -11.4 | -0.2 | -2.8 | 16.9 | -12.3 | . | . | . | .
NC(=O)c1c(N)[nH]c(C(=O)c2ccccc2)c1-c1ccccc1 | 6.8 | -10.9 | . | . | . | . | . | . | . | .
COc1ccccc1N1CCN(C(=O)c2cc3cc(F)ccc3[nH]2)CC1 | 3.7 | -6.7 | -8.1 | -0.8 | 0.6 | -2.8 | . | . | . | .
Cc1cc(S(=O)(=O)Nc2ccc(C(=O)NCC(c3ccccc3)N(C)C)cc2)ccc1F (configuration not stated) | 5.5 | 4.6 | -4.5 | -4.7 | 13.0 | -7.6 | . | . | . | .
Cc1cc(C(=O)CN2C(=O)C(=O)N(C3CCCC3)C2=O)c(C)n1CCc1ccccc1 | 48.6* | 28.3 | -3.8 | -4.2 | 4.3 | -3.5 | 79.6* | 0.9 | 54.6* | 15.3
CC(C)CC1Nc2ncnc(N3CCN(c4ccccc4)CC3)c2N(Cc2ccccc2)C1=O (configuration not stated) | 0.3 | -28.7 | 1.6 | -7.0 | -0.4 | 4.9 | . | . | . | .
O=C(NCCc1ccccc1)C1CCCN(S(=O)(=O)c2cccc3nsnc23)C1 (configuration not stated) | 96.8* | 72.4* | 13.2 | -4.1 | -0.8 | 0.4 | 85.3* | 5.7 | 91.0* | 14.8
Cc1cccc(Nc2cc(C)c3c(O)cccc3n2)c1C | 94.2* | 81.9* | -7.0 | 0.7 | 3.6 | 1.7 | 95.7* | 21.6* | 91.6* | 17.4
COCCN(C(=O)COC(=O)C1(c2ccccc2)CC1)c1c(N)n(CC(C)C)c(=O)[nH]c1=O | 2.9 | -14.6 | 1.9 | -1.8 | -8.2 | 9.1 | . | . | . | .
O=C(CSc1nnc(SCc2ccccc2)s1)N/N=C/c1c[nH]c2ccccc12 | 4.6 | 0.3 | 2.9 | -3.8 | -9.0 | 11.4 | . | . | . | .
CCCC(C(=O)Nc1ccc(S(=O)(=O)N2CCOCC2)cc1)c1ccccc1 (configuration not stated) | 95.8* | 57.0* | -11.1 | 19.9* | 6.8 | 0.7 | 85.5* | 45.6* | 68.7* | 34.5*
CC(NC(=O)c1cccc(S(=O)(=O)N2CCN(Cc3ccccc3)CC2)c1)c1ccc(Br)cc1 (configuration not stated) | 1.7 | -12.6 | -6.2 | -4.8 | -8.5 | 3.6 | . | . | . | .
CC(C)c1ccc(/C=N/NC(=O)c2nnn(-c3nonc3N)c2CN2CCOCC2)cc1 | 60.5* | 8.4 | -6.4 | -2.8 | -0.7 | 1.1 | 89.7* | 54.1* | 16.3 | 14.4
Cc1cc(/C=C2\C(=N)N3N=C(c4ccco4)SC3=NC2=O)c(C)n1Cc1ccccc1 | 130.1* | 103.0* | 2.3 | 41.8* | 51.9* | -20.6 | 107.3* | 79.2* | 104.2* | 90.8*
COc1ccc2[nH]c(=O)c(C(c3nnnn3CC3CCCO3)N3CCc4ccccc4C3)cc2c1 (configuration not stated) | 61.1* | 8.6 | 0.9 | -3.2 | -0.7 | 12.8 | 54.8* | 6.0 | 15.1 | 20.7
SMILES | TAAR1 agonist | TAAR1 antag | m5-HT2A agonist | CHRM1 agonist | M1 antag | M1 PAM | TAAR1 ag confirm | Ga16 nonsel ag | TAAR1 desens | Ga16 antag count
CCC(c1nc2ccccc2[nH]1)N(CCCn1ccnc1)C(=O)c1ccc(C(F)(F)F)cc1 (configuration not stated) | 0.7 | -1.8 | -3.9 | -7.0 | -19.8 | 3.4 | . | . | . | .
CCC(C)Sc1ccc(-c2nc3ccc(C)cn3c2NCc2ccccc2)cc1OC (configuration not stated) | . | . | -15.0 | -0.2 | 2.5 | 15.0 | . | . | . | .
C#CCOc1ccc(/C=C2/C(=O)NN(c3ccc(F)cc3)C2=O)cc1OC | 99.4* | 13.7 | -1.3 | 10.9 | -15.7 | 20.6 | 91.9* | 55.2* | 43.7 | 18.3
CCNC(=S)NC1CC2CCC(C1)N2Cc1ccccc1 (configuration not stated) | 4.4 | -21.5 | 12.0 | -11.4 | 10.7 | -18.8 | . | . | . | .
O=C(CSc1nc(=O)n2cc(Cl)ccc2n1)NCCc1ccccc1 | 50.0* | 8.4 | 1.9 | -2.5 | -14.7 | 12.1 | 68.3* | 6.5 | 12.1 | 7.8
O=C(CCSc1ccccn1)c1ccccc1 | 3.6 | -8.2 | 2.6 | -9.7 | 4.9 | 1.2 | . | . | . | .
